HSF1 inhib – HSF1 inhibition. NIH3T3-HGL HSE-luciferase, MG132-induced, luminescence 8 h; active compounds read low. activity change, negative = inhibition, % at 7.5 µM (by protocol). hit rate 0.77% among 300,000. AID 2098;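 active = more than half of replicate wells show activity change below -50%, luminescence cut by over half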;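 note: luciferase reports HSF-1 transcriptional activity via heat shock element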
Mdm2 ligase inh – blocks human Mdm2 ubiquitin ligase activity; Q00987; cell-based MDM2 ubiquitination luciferase reporter, 2 h; 0 = plate control, 100 = twice control, blank-subtracted; signal enhancement, % at 5 µM; hit rate 0.11% among 210,000; AID 1230;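 active = signal enhancement of 30% or more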;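 note: luminescence tracks abundance of the self-degrading MDM2-luciferase fusion protein; higher signal means inhibition of MDM2 E3 ligase activity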
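Assay system: stable mammalian line carrying autodegrading MDM2–luciferase fusion reporter; amount: 2000 cells seeded into each well; buffer or medium: DMEM; benchmarks: plate control and blank wells; signal: luciferase luminescence; timing: 2 h compound exposure at 37 °C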
Rad51 HR inh – blocks human Rad51 in homologous recombination; Q06609; hRad51 DNA strand exchange, fluorescence dequenching; inhibition, % at 10 µM; hit rate 0.085% among 200,000; AID 1385;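 active = inhibition above 40% at the single screening dose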
Target sequence (Q06609 whole entry, looked up): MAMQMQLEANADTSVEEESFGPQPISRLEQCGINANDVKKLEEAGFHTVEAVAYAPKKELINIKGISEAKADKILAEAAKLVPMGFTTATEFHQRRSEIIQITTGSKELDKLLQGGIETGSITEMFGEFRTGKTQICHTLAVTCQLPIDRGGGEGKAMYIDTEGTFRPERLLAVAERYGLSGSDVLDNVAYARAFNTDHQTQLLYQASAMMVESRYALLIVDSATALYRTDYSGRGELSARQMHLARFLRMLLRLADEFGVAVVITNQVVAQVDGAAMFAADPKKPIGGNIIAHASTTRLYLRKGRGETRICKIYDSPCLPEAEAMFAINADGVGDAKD
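Test system: preformed human Rad51 ssDNA filaments. Compound dosing: single dose, 10 µM final compound. Incubation: filaments 15 min 37 °C, then compound 30 min. Technique: FRET fluorescence dequenching, excitation 485 nm, emission 520 nm. Read-out basis: percent inhibition from fluorescence, normalised to plate control and blank means. Benchmarks: plate controls and plate blanks.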
HSV augment – increases HSV replication in cells | AID 1956 | hit rate 0.005% among 220,000 | maximum fold increase | HSV replication augmentation in cells, fold increase; in the data active = maximum fold increase above about 1.5; tested in PC3 cells
Hsp70 activator – transcriptional activators of Hsp70 | activation, % at 10 µM | hit rate 0.04% among 200,000 | HeLa Hsp70 promoter luciferase reporter, luminescence; scaled: vehicle 0, proteasome-inhibitor control 100% | AID 1203;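 active = activation above the mean across all tested compounds plus 3 SD, cutoff set per campaign, cut at about 5.5% in these data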
HSF-1 act – increases HSF-1 driven luciferase reporter signal | hit rate 1.7% among 300,000 | NIH3T3-HGL HSF-1 luciferase reporter, MG132, 8 h; 100% = twice DMSO control signal | activation, % at 9 µM;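 active = mean replicate activation of at least 50% with a set share of replicates each reaching 50%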
A number is an active result; i = inactive; ? = inconclusive; nt = not tested or not shown. An excerpt weighted towards active compounds, which were near 2.6% of everything screened.

SMILES	HSF1 inhib	Mdm2 ligase inh	Rad51 HR inh	HSV augment	Hsp70 activator	HSF-1 act
Cc1ccc(N=C2NC(=O)/C(=C/c3cccn3C)S2)cc1C	i	i	i	i	nt	54.1
COc1ccc(N)c2c1C(=O)c1ccccc1C2=O	i	i	i	i	i	54.3
O=C(Nc1ccc2c(c1)OCCO2)C(=S)NCc1ccccc1	i	i	i	i	i	68.1
Cc1nc(SCC(=O)O)c(C#N)c(C)c1CC(=O)c1ccccc1	i	i	i	i	i	i
O=C(C[n+]1cccc(C(=O)Nc2ccccc2)c1)c1ccc([N+](=O)[O-])cc1	i	nt	nt	nt	nt	132
Cc1noc2ncnc(N3CCCC3)c12	i	i	i	i	i	i
Nn1cnnc1N/N=C/c1cccc(Cl)c1Cl	i	nt	nt	nt	nt	?
CCCCNc1cc(NC(C)=O)cc2cc(OC)c(OC)cc12	i	i	i	i	i	76.3
CCOC(=O)c1c(C)oc2c1cc(O)c1ccccc12	i	i	i	i	i	58.0
O=C(NNc1ncnc2ccccc12)c1cccc(Cl)c1	i	i	i	i	nt	59.6
Cc1cc(C)cc(N2C(=O)CN(Cc3ccccc3)C2=S)c1	-78	nt	nt	nt	nt	i
Cc1nnc(Sc2cc(NCCO)c([N+](=O)[O-])c3nonc23)s1	i	i	i	i	i	153
O=C(Nc1nc(-c2cccs2)cs1)c1ccc(S(=O)(=O)N2CCCCC2)cc1	-61	i	i	i	i	i
CCOc1ccc(C2C3=C(CCCC3=O)Nc3ccc4ncccc4c32)cc1 (stereo not drawn)	i	nt	nt	i	nt	67.8
O=C(/C=C/c1ccccc1Cl)Nc1cccnc1	i	nt	nt	nt	nt	58
COC1CCN(C(=O)C2CCC(=O)N(CCc3cccc(F)c3)C2)CC1 (stereo not drawn)	i	nt	nt	nt	nt	i
CCSc1nnc(-c2ccc(S(=O)(=O)NCc3cccs3)cc2)o1	-68.1	i	nt	i	i	i
Cc1ccc(N=C2NC(=O)/C(=C/c3cccn3C)S2)cc1	i	i	i	i	nt	i
CCCOc1ccc(/C=N/Nc2cccc([N+](=O)[O-])c2)c(O)c1	i	i	i	i	i	i
NC(=O)c1ccc(N=Nc2c(-c3ccccc3)[nH]n(-c3ccccc3)c2=O)cc1	i	i	i	i	i	i
O=C(CC(=O)c1ccccc1)Nc1ccc2c(c1)OCCO2	i	i	i	i	i	53.9
CCCSc1cc(NCCOC(=O)CCC)c([N+](=O)[O-])c2nonc12	i	i	i	i	i	i
Cc1nc2ccccc2n1-c1ccccc1	i	i	i	i	i	i
O=C(COc1ccc(F)c(Cl)c1)c1ccc[nH]1	i	i	nt	nt	i	93.4
Cc1ccc(NC(=O)c2cnc(N3CCN(c4ccccn4)CC3)c3ccccc23)c(Br)c1	-63.1	i	i	i	i	i
SMILES	HSF1 inhib	Mdm2 ligase inh	Rad51 HR inh	HSV augment	Hsp70 activator	HSF-1 act
CC1=NNC(=O)C1C(c1ccccc1)C1C(=O)NN=C1C (stereo not drawn)	i	i	i	i	i	128
CCN(CC)c1nc2ccccc2n2cnnc12	i	i	i	i	i	i
CC1=C(C(=O)N2CCN(c3cc(C)ccc3C)CC2)C2(CCC(C)CC2)OC1=O (stereo not drawn)	nt	nt	i	i	i	nt
O=C(N/N=C/c1ccncc1)c1cc2ccccc2cc1O	i	nt	nt	nt	nt	311.5
CN(C)CCNC(=O)CCn1nc(-c2ccc(Cl)cc2)ccc1=O	i	nt	nt	nt	nt	i
CCC(=O)Nc1ccc(C(=O)OCC(=O)c2ccc(C)c([N+](=O)[O-])c2)cc1	i	i	i	i	i	i
O=C(/C=C/c1cccs1)N1CCCCC1	i	i	i	i	i	i
Cc1cc(C)c(Nc2cc(S(=O)(=O)O)c(N)c3c2C(=O)c2ccccc2C3=O)c(C)c1	nt	i	i	i	i	nt
O=C(CCCc1ccccc1)Nc1ccc2c(c1)OCCO2	i	i	i	i	i	74.8
Cc1[nH]n(-c2ccccc2)c(=O)c1C(C[N+](=O)[O-])c1ccc(Cl)cc1 (stereo not drawn)	i	i	i	i	i	132.7
O=C(COc1cc2oc(=O)c3c(c2cc1Cl)CCCC3)N1C[C@H]2C[C@@H](C1)c1cccc(=O)n1C2	i	nt	nt	nt	nt	i
CC1(C)CC(=O)c2c(O)cc(OCc3ccc(Br)cc3)cc2O1	i	i	i	i	i	i
Cc1ccc2nc(SCC(=O)Nc3cccc(S(=O)(=O)NC4=NCCCCC4)c3)[nH]c2c1	i	i	nt	i	nt	111.5
O=C(NC(=S)Nc1ccc2c(c1)OCCO2)c1cccc(Br)c1	i	i	i	i	i	i
COc1ccc(-c2ccc(SCC(=O)NC3CCCCC3)nn2)cc1OC	i	nt	nt	nt	nt	i
C[C@@H](O)C1NC(=O)[C@H](CCCCN)NC(=O)c2cc([N+](=O)[O-])cc(I)c2NCCC[C@@H](C(N)=O)NC1=O (stereo partly drawn)	i	nt	i	i	i	i
CCOC(=O)c1c(C)oc2c1c1c(c3ccccc32)OCN(CCCC(=O)O)C1	i	i	i	i	nt	56.7
CC(=O)c1ccc(Oc2ccc(C(C)=O)cc2)cc1	i	i	i	i	i	56.0
C/C(=N\NC(=O)c1csc(C)c1C)c1ccco1	i	i	i	i	i	63.3
O=C(COc1ccccc1)NCCSCc1ccccc1Cl	i	i	i	i	i	69.8
CSc1ccc(/C=C(\C#N)C(=O)Nc2cccc(C)c2)cc1	i	i	i	i	i	?
Cc1nc(-c2cc(-c3nc(-c4ccc(C(F)(F)F)cc4)no3)no2)cs1	i	i	i	i	nt	i
CCC(CC)C(=O)c1c[nH]c(C(=O)NCc2ccccn2)c1	i	i	i	i	i	i
Cc1ccsc1/C=N/Nc1ccc(C(=O)O)cc1	i	nt	nt	nt	nt	i
O=C(CSc1nnnn1Cc1ccccc1)NC1CCCCC1	i	i	i	i	i	i
SMILES	HSF1 inhib	Mdm2 ligase inh	Rad51 HR inh	HSV augment	Hsp70 activator	HSF-1 act
Cc1cccc2cc(-c3nc4ccc(C(=O)O)cc4[nH]3)c(=O)oc12	i	nt	nt	nt	nt	i
O=C(Nc1ccc2c(c1)OCCO2)C1CC1c1ccccc1 (stereo not drawn)	i	i	i	i	i	i
Cc1ccc(Nc2nnc(SCC(=O)Nc3cccc(S(=O)(=O)NC4=NCCCCC4)c3)s2)cc1	i	i	i	i	i	85.7
O=S(=O)(N1CCCCC1)N1CCN(c2ccc(F)cc2)CC1	-70.7	i	i	i	i	i
CC(C)c1ccc(NC(=O)CNC(=O)Cn2cnc3ccccc3c2=O)cc1	-82.6	i	i	i	i	i
O=C(/C=C/c1c(F)cccc1Cl)Nc1ccncc1	i	i	i	i	i	69
COc1ccc(C(=O)/C(=C/O)N=Nc2ccc(F)cc2)cc1	i	i	i	i	i	i
